# Assay outcomes (PubChem)
# SENP8 block-1 – inhibitors of human SENP8 protease; recombinant SENP8, Nedd8 substrate fluorescence; inhibition, % at 20 µM; 360,000 tested, 0.64% active; in the data active means inhibition mostly above about 40%, no sharp cut-off; inactive means mostly below about 27%
# SENP1 FRET inh – blocks the human SENP1 SUMO protease catalytic domain; Q9P0U3; recombinant SENP1 catalytic domain, CyPet-SUMO1-YPet FRET cleavage; inhibition, % at 10 µM; 360,000 tested, 0.21% active;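 active means inhibition at least 30% at 10 µM, raw YFP signal under a set limit, fluorescence ratio 0.5 to 1.5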;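 further: 0% = enzyme with DMSO and 100% = no enzyme wells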
# Target sequence (Q9P0U3 419-644 limits assumed): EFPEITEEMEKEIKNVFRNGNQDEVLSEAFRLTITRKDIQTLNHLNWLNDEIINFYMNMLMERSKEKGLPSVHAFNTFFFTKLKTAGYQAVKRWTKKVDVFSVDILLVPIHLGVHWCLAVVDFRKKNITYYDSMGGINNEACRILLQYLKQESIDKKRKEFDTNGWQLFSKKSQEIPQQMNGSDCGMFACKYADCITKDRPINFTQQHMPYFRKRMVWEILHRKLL
#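 Material – human SENP1 catalytic domain · Input – SENP1 enzyme, 20 pM final · Compound dosing – single concentration of 10 µM compound, 0.5% DMSO final · Timing – enzyme reaction for 50 min at room temperature, dark · Measured by – FRET fluorescence in CFP and YFP emission channels · Control set – no-enzyme wells low, DMSO-plus-enzyme wells high control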
# SENP8 block-2 – inhibitors of human SENP8 protease; purified SENP8, Z-RLRGG-aminoluciferin cleavage, luminescence; inhibition, % at 10 µM; 330,000 tested, 1.2% active; AID 2540; in the data active means inhibition above about 50%
# SENP6 block – SENP6 protease inhibition | Recombinant SENP6 catalytic domain, aminoluciferin luminescence | inhibition, % at 10 µM | AID 2599 | 330,000 tested, 1.8% active;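 active means inhibition above about 50% at the single tested dose, limit read from the data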;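 further: plate controls were DMSO wells with enzyme for no effect and DMSO wells lacking enzyme for full effect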
# SENP7 block – inhibitors of human SENP7 protease. Q9BQF6. recombinant SENP7, Z-RLRGG-aminoluciferin luminescence, 40 min. inhibition, % at 5 µM. 330,000 tested, 1.5% active;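 active means inhibition above about 50% at the single test dose, limit read from the data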;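 further: plate controls were DMSO with enzyme for no effect and no enzyme buffer wells for full effect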
# SENP8 confirm – human SENP8 inhibition, confirmed | inhibition, % at 12.5 µM | Recombinant SENP8, Z-RLRGG-aminoluciferin luminescence, 60 min | 6,200 tested, 40% active | shares compounds with SENP7 block;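 active means mean inhibition across replicates above about 50%, limit read from the data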
# SENP6 conf – human SENP6 inhibition, confirmed; shares compounds with SENP7 block; recombinant SENP6, Z-RLRGG-aminoluciferin luminescence; inhibition, % at 12.5 µM; 6,200 tested, 58% active; AID 488915
# SENP7 conf – human SENP7 inhibition, confirmed; AID 488917; recombinant SENP7, Z-RLRGG-aminoluciferin luminescence, 40 min; shares compounds with SENP7 block; inhibition, % at 12.5 µM; 6,200 tested, 69% active
# Casp3 SENP sel – caspase-3 inhibition (SENP selectivity assay). purified caspase-3, Z-DEVD-aminoluciferin luminescence, 60 min. inhibition, % at 12.5 µM. AID 488918. 6,200 tested, 60% active. shares compounds with SENP7 block;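 active means mean inhibition above about 50%, limit read from the data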;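 further: plate controls were enzyme with DMSO for no effect and wells without caspase-3 for full effect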
# Target sequence (P42574 28-227 limits assumed): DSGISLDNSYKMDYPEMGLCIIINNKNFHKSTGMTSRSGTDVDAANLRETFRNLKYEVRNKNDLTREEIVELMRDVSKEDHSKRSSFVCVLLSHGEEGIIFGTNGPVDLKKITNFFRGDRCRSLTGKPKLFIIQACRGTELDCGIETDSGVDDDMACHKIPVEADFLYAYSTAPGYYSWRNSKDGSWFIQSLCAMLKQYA
# Luc interf – luminescence interference (SENP counter-screen). shares compounds with SENP7 block. Pre-incubated SENP8/Z-RLRGG-aminoluciferin, luciferase luminescence interference. inhibition, % at 12.5 µM. 6,200 tested, 39% active;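 active means mean inhibition above about 50% when retested at one dose, limit read from the data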;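 further: plate controls were DMSO wells with completed reaction for no effect and substrate without enzyme for full effect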
# * marks the source's active call; other numbers are inactive results; . = not tested or not shown. Only some compounds are listed: those with a hit (about 2.5% of all), similar ones and a draw of the others.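 How the source made its calls, unless noted: active means mean inhibition above about 50% in the one-dose retest (limit read from the data); inactive means the rest.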
SMILES,SENP8 block-1,SENP1 FRET inh,SENP8 block-2,SENP6 block,SENP7 block,SENP8 confirm,SENP6 conf,SENP7 conf,Casp3 SENP sel,Luc interf
Cc1c(C(=O)Nc2cccc([N+](=O)[O-])c2)csc1-c1ccccc1,25,1,2,72*,97*,32,27,45,76*,52*
O=C(c1ccccc1)c1cnc(Nc2ccccc2Cl)s1,-276,-19,49,75*,54*,73*,76*,87*,47,53*
Clc1cccc(CN2CCSCC2)c1,13,2,0,5,-4,.,.,.,.,.
Cc1cc2nc(-c3ccc(Cl)cc3)c(CC3CCCCC3)n2c(C)c1Br,-1,0,.,.,.,.,.,.,.,.
COc1cc2nc(Nc3ccc(C)c(Cl)c3)nc(N)c2cc1OC,-297,1,13,28,39,.,.,.,.,.
N#Cc1cc2ccc(N3CCOCC3)cc2cc1C#N,-280,-29,88*,91*,-7,15,22,3,4,-2
CCOC(=O)N1CCN(C(=O)Nc2cccc3ccccc23)CC1,-310,-1,0,52*,18,7,8,9,4,5
CCc1nc2ccc(C(=O)NCCN3CCNC3=O)cn2c1N(CC)CCOC,6,-1,.,.,.,.,.,.,.,.
N/C(=N\OC(=O)/C=C/c1ccccc1)c1cccnc1,7,3,-3,-27,14,.,.,.,.,.
c1coc(CNc2nc3ccccc3s2)c1,12,-4,17,58*,43,23,23,70*,55*,41
CCOc1cc(C(=O)Nc2cccnc2)cc(OCC)c1OCC,2,1,5,18,-4,.,.,.,.,.
COc1ccc(N=C2C(=Nc3ccc(OC)cc3)N(c3ccc(OC)cc3)C(=S)N2C(=O)c2ccc(OC)cc2)cc1,20,2,2,-3,6,.,.,.,.,.
CN(C)c1ccc(N=Nc2cccc3ccoc23)cc1,24,5,84*,86*,90*,77*,77*,94*,48,28
Clc1cc(Cl)c2nc(N3CCCC3)sc2c1,8,2,29,-1,36,.,.,.,.,.
COc1ccc(N2C(=O)C(Cl)=C(N3CCN(Cc4ccccc4)CC3)C2=O)cc1,17,2,.,.,.,.,.,.,.,.
COc1ccc(CCNC(=O)c2cccc(C(=O)NCCc3ccc(OC)cc3)n2)cc1,11,3,-5,-7,0,.,.,.,.,.
Cc1cc(-c2ccccc2)nc(N/N=C/c2ccc(O)cc2O)n1,4,3,-18,-18,-24,.,.,.,.,.
CCOC(=O)[C@]12CCCC=C1N(Cc1ccc(Cl)cc1Cl)C(=O)[C@H](CC(=O)NCCC(C)C)C2,7,-4,.,.,.,.,.,.,.,.
COc1cccc(C=NNc2ccc([N+](=O)[O-])cn2)c1OC,-186,-30,.,.,.,.,.,.,.,.
CC1CCN(C(=O)c2nc[nH]c2C(=O)O[C@H](C)c2ccccc2)CC1,19,3,3,4,-2,.,.,.,.,.
CN1CCN(c2nc(-c3ccc(C(C)(C)C)cc3)nc3ccccc23)CC1,32,0,34,54*,8,31,28,35,48,21
Cc1occc1C(=O)N/N=C/c1cccc2ccccc12,14,2,89*,90*,92*,56*,88*,100*,89*,14
O=C(Cn1nnc(-c2ccccc2)n1)Nc1ccc2c(c1)OCO2,17,2,-2,-1,5,.,.,.,.,.
Cc1cccc(C(=O)Nc2sc3c(c2C#N)CCCCC3)c1,-24,-6,33,16,77*,30,21,16,31,-2
COc1cccc(NC(=O)c2cnn(-c3ccccc3)c2C)c1,6,1,78*,82*,85*,8,85*,98*,89*,86*
SMILES,SENP8 block-1,SENP1 FRET inh,SENP8 block-2,SENP6 block,SENP7 block,SENP8 confirm,SENP6 conf,SENP7 conf,Casp3 SENP sel,Luc interf
N/C(=N\OC(=O)c1ccco1)c1ccccn1,17,1,49,76*,78*,62*,62*,91*,92*,76*
O=C(Nc1cccc(-c2nn[nH]n2)c1)c1ccc(Cl)s1,2,-2,22,51*,16,42,36,72*,35,58*
Fc1ccc(-c2csc(Nc3ccccn3)n2)cc1,8,-2,83*,87*,90*,91*,92*,100*,70*,58*
CCc1ccc(NC(=O)c2noc3c2CCC3)cc1,13,-6,70*,88*,60*,80*,80*,96*,84*,81*
O/N=C/c1ccccc1OCc1ccccc1F,10,-1,-5,8,3,.,.,.,.,.
O=C(NN=Cc1c(O)ccc2ccccc12)C1CC1,-5,-85,.,.,.,.,.,.,.,.
COc1cc(NC(=O)C2(C)CCCN2C(=O)C(C)C)cc(OC)c1OC (centres undefined),12,1,.,.,.,.,.,.,.,.
CC1=NN(C(N)=S)C(=O)C1N=Nc1ccc(C)c(Br)c1 (centres undefined),18,0,93*,95*,78*,62*,53*,43,68*,36
O=C(OCc1ccc(Cl)c(Cl)c1)c1ccc[nH]1,15,-1,47,59*,33,54*,51*,82*,26,71*
Cc1cc(C)n(C(C)Sc2ccccc2)n1 (centres undefined),16,-2,-4,4,-1,.,.,.,.,.
CN(CC(=O)Nc1ccc(F)c(F)c1F)C(=O)C1CCN(C(=O)Nc2ccccc2)CC1,16,2,-3,-19,13,.,.,.,.,.
CN(C(=O)c1ccco1)c1nc2c(s1)CCCC2,28,-1,85*,-4,92*,8,91*,101*,94*,89*
Oc1cccc(/C=N/N=C/c2cccc(O)c2O)c1O,20,4,92*,96*,94*,94*,94*,100*,92*,27
O=S(=O)(Nc1ccc(-c2nc3cccnc3s2)cc1)c1ccc(Cl)s1,-412,-74,34,58*,4,36,34,54*,28,23
Cc1nn(-c2cccc(C(F)(F)F)c2)c(Cl)c1/C=N/Nc1cccc(C(=O)O)c1,5,-2,.,.,.,.,.,.,.,.
